From ChEMBL document CHEMBL3593164, “Rational Design and Synthesis of Thioridazine Analogues as Enhancers of the Antituberculosis Therapy” (J Med Chem, 2015) come the findings set out here.

Experiment [1] relates to Mycobacterium tuberculosis. The experiment can be described thus: Inhibition of multidrug resistance efflux pump in Mycobacterium tuberculosis H37Rv assessed as reduction in ofloxacin MIC at 7.5 ug/ml after 7 days by two-dimensional broth microdilution checkerboard assay. The essentials: (§1)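 M. tuberculosis H37Rv two-dimensional broth microdilution checkerboard. MICs of INH, RIF, AMK, OFX or EtBr were determined without and with graded sub-inhibitory compound concentrations, starting at ½ MIC. Where MIC was undeterminable, the highest concentration still permitting growth was taken as ½ MIC. FIC = MIC of antibacterial in combination / MIC alone. FIC ≤0.25 was scored as synergism and ≥2 as antagonism.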
(In broth dilution the organism is exposed to a series of concentrations in liquid medium.)

For experiment [2], the system named is Mycobacterium tuberculosis. The experiment can be described thus: Inhibition of multidrug resistance efflux pump in Mycobacterium tuberculosis H37Rv assessed as isoniazid MIC at 1.88 ug/ml after 7 days by two-dimensional broth microdilution checkerboard assay. Particulars: 168 h. The essentials:
(§2)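 M. tuberculosis H37Rv ATCC27294. MICs of INH, RIF, AMK, OFX and EtBr were determined alone and with sub-inhibitory concentrations of test compound by two-dimensional broth microdilution checkerboard. Where a compound's MIC was not determinable, the highest concentration still allowing growth was taken as ½ MIC. FIC = MIC in combination / MIC alone. FIC ≤0.25 was scored as synergism and ≥2 as antagonism.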

Experiment [3] relates to Mycobacterium tuberculosis. In words: Inhibition of multidrug resistance efflux pump in Mycobacterium tuberculosis H37Rv assessed as isoniazid MIC at 3.75 ug/ml after 7 days by two-dimensional broth microdilution checkerboard assay. Particulars: 168 h. The essentials: as §1
For experiment [4], the system named is Mycobacterium tuberculosis. The experiment can be described thus: Inhibition of multidrug resistance efflux pump in Mycobacterium tuberculosis H37Rv assessed as ofloxacin MIC at 0.12 ug/ml after 7 days by two-dimensional broth microdilution checkerboard assay. Particulars: 168 h. In short, it runs like this:
as §2

Experiment [5] has as its system Mycobacterium tuberculosis. The experiment can be described thus: Inhibition of multidrug resistance efflux pump in Mycobacterium tuberculosis H37Rv assessed as isoniazid MIC at 0.12 ug/ml after 7 days by two-dimensional broth microdilution checkerboard assay. Particulars: 168 h. The essentials:
as §2

Experiment [6] concerns Mycobacterium tuberculosis. The experiment can be described thus: Inhibition of multidrug resistance efflux pump in Mycobacterium tuberculosis H37Rv assessed as ethidium bromide MIC at 7.5 ug/ml after 7 days by two-dimensional broth microdilution checkerboard assay. Particulars: 168 h. In short, it runs like this:
as §1

For experiment [7], the system named is Mycobacterium tuberculosis. In words: Inhibition of multidrug resistance efflux pump in Mycobacterium tuberculosis H37Rv assessed as rifampin MIC at 7.5 ug/ml after 7 days by two-dimensional broth microdilution checkerboard assay. Particulars: 168 h. The essentials: as §1
The test system of experiment [8] is Mycobacterium tuberculosis. The experiment can be described thus: Inhibition of multidrug resistance efflux pump in Mycobacterium tuberculosis H37Rv assessed as rifampin MIC at 0.94 ug/ml after 7 days by two-dimensional broth microdilution checkerboard assay. Particulars: 168 h. In short, it runs like this:
as §2

Experiment [9] concerns Mycobacterium tuberculosis. The experiment can be described thus: Inhibition of multidrug resistance efflux pump in Mycobacterium tuberculosis H37Rv assessed as ethidium bromide MIC at 1.88 ug/ml after 7 days by two-dimensional broth microdilution checkerboard assay. Particulars: 168 h. The essentials:
as §2

Experiment [10] deals with Mycobacterium tuberculosis. The experiment can be described thus: Inhibition of multidrug resistance efflux pump in Mycobacterium tuberculosis H37Rv assessed as reduction in isoniazid MIC at 128 ug/ml after 7 days by two-dimensional broth microdilution checkerboard assay.
Experiment [11] relates to Mycobacterium tuberculosis. The experiment can be described thus: Inhibition of multidrug resistance efflux pump in Mycobacterium tuberculosis H37Rv assessed as reduction in amikacin MIC at 128 ug/ml after 7 days by two-dimensional broth microdilution checkerboard assay.
The subject of experiment [12] is Mycobacterium tuberculosis. In words: Inhibition of multidrug resistance efflux pump in Mycobacterium tuberculosis H37Rv assessed as ethidium bromide MIC at 2 ug/ml after 7 days by two-dimensional broth microdilution checkerboard assay. Particulars: 168 h.
The subject of experiment [13] is Mycobacterium tuberculosis. In words: Inhibition of multidrug resistance efflux pump in Mycobacterium tuberculosis H37Rv assessed as amikacin MIC at 1 ug/ml after 7 days by two-dimensional broth microdilution checkerboard assay. Particulars: 168 h. The essentials:
as §1

Experiment [14] deals with Mycobacterium tuberculosis. The experiment can be described thus: Inhibition of multidrug resistance efflux pump in Mycobacterium tuberculosis H37Rv assessed as amikacin MIC at 2 ug/ml after 7 days by two-dimensional broth microdilution checkerboard assay. Particulars: 168 h.
The subject of experiment [15] is Mycobacterium tuberculosis. In words: Inhibition of multidrug resistance efflux pump in Mycobacterium tuberculosis H37Rv assessed as reduction in rifampin MIC at 4 ug/ml after 7 days by two-dimensional broth microdilution checkerboard assay. In short, it runs like this: as §1

A word on the MIC: it is the lowest concentration that inhibits growth of the organism. Turning to `CSc1ccc2c(c1)N(CCC1CCCCN1C)c1ccccc1S2` (stereo not given) [THIORIDAZINE], in experiment [1], the “fold change (FC)” value is listed as more than 128. For the same molecule, the MIC in experiment [2] was 0.1 µg/mL; in [3], 0.05 µg/mL; in experiment [4] it was 1 µg/mL; in experiment [5], 0.1 µg/mL; in experiment [6] it was less than 0.195 µg/mL; in experiment [7], less than 0.0156 µg/mL. Besides, the MIC in experiment [8] is 1 µg/mL; in [9] it was 6.25 µg/mL.

For `CN1CCCCC1CCn1ccc2ccc(Br)cc21` (racemic), the “fold change (FC)” value is given as more than 164 in experiment [10] and more than 128 in experiment [11].

Turning to `CN1CCCCC1CCn1c2ccccc2c2ccccc21` (racemic), the MIC stood at 12.5 µg/mL in experiment [12], 1 µg/mL in experiment [13] and 1 µg/mL in [14].

As for `COc1ccc(N(CCC2CCCCN2C)C(C)C)cc1OC` (racemic), the “fold change (FC)” value in [15] is on record as 4.
